Activity calls are given as the source filed them. No cut-off for these calls is given here.
Assays:
[1] = Growth inhibition of human U251 cells after 48 hrs by sulforhodamine B colorimetric assay; assay type: functional; conditions: U-251, 48 h
Procedure, shortened: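 U251 glioblastoma cells kept in DMEM with 10% FBS at 37°C, 5% CO2. Compounds in DMSO; vehicle-only controls. SRB colorimetric read-out at a 48 h end-point. Mean ± S.D. of three separate SRB assays.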

[2] = Growth inhibition of human U251 cells at 10 uM after 48 hrs by sulforhodamine B colorimetric assay relative to control; assay type: functional; conditions: U-251, 48 h, read-out: GI
Procedure, shortened: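 U251 glioblastoma cells kept in DMEM with 10% FBS at 37°C, 5% CO2. Compounds in DMSO; vehicle-only controls. SRB colorimetric read-out at a 48 h end-point. GI50 relative to untreated control calculated by the NCI-60 protocol; top concentration tested 10 μM. Mean ± S.D. of three separate SRB assays.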

U-251 [3] = test: Mitotic arrest in human U251 cells assessed as accumulation at G2/M phase at >=500 nM after 24 hrs by propidium iodide staining based flow cytometric analysis; assay type: functional, cell-based
Procedure, shortened: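 U251 cells seeded at 3.5 × 10^5 per 60 mm dish and treated the next day for 24 h. Attached and detached cells were harvested by trypsin and fixed in ice-cold 70% ethanol. They were then suspended in PBS with 6.25 mM MgSO4 and 1 mM CaCl2, RNase A-treated at 37 °C for 15 min and stained with propidium iodide. DNA content was read by flow cytometry.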

U-251 [4] = test: Induction of methuosis in human U251 cells assessed as vacuolization at 2.5 uM after 48 hrs by phase contrast microscopic analysis; assay type: functional, cell-based
U-251 [5] = test: Induction of methuosis in human U251 cells assessed as formation of membrane blebs on cell surface at 2.5 uM after 48 hrs by phase contrast microscopic analysis; assay type: functional, cell-based
U-251 [6] = test: Induction of methuosis in human U251 cells assessed as rounding of cell body at 2.5 uM after 48 hrs by phase contrast microscopic analysis; assay type: functional, cell-based
U-251 [7] = test: Induction of microtubule disruption in human U251 cells up to 2.5 uM by DAPI staining based immunofluorescence microscopy; assay type: cell-based
Procedure, shortened: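 U251 cells seeded on glass coverslips, 350,000 per 60 mm dish. One day later, fresh medium with compound at the stated concentrations was added for 24 h. Cells were fixed and stained with monoclonal anti-α-tubulin, then Alexa Fluor 568 goat anti-mouse IgG. Nuclei counterstained with DAPI.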

U-251 [8] = test: Induction of methuosis in human U251 cells assessed as rounding of cell body at 2.5 uM after 24 hrs by phase contrast microscopic analysis; assay type: functional, cell-based
U-251 [9] = test: Induction of methuosis in human U251 cells assessed as cell detachment from dish at 2.5 uM after 24 hrs by phase contrast microscopic analysis; assay type: functional, cell-based

Row | Structure (SMILES) | GI50 [1] | inhibition of growth at 10 µM [2] | further results
1 | COc1ccc2[nH]c(C)c(/C=C/C(=O)c3cc(OC)c(OC)c(OC)c3)c2c1 | > 10 µM | < 50% | –
2 | COc1cccc2c(/C=C/C(=O)c3ccncc3)c(C)[nH]c12 | 4.42 µM | – | –
3 | COc1cc2[nH]c(C)c(/C=C/C(=O)c3ccncc3)c2cc1OC | > 10 µM | < 50% | –
4 | COc1ccc2c(/C=C/C(=O)c3ccncc3)c(C)[nH]c2c1 | 0.09 µM | – | Activity (U-251 [3]): Active; Activity (U-251 [4]): Active; Activity (U-251 [5]): Active; Activity (U-251 [6]): Active; Activity (U-251 [7]): Active; Activity (U-251 [8]): Active; Activity (U-251 [9]): Active
5 | COc1cccc2[nH]c(C)c(/C=C/C(=O)c3ccncc3)c12 | 8.67 µM | – | Activity (U-251 [4]): Active
6 | COc1cc(OC)c(C(=O)/C=C/c2c(C)[nH]c3ccc(OC)cc23)c(OC)c1 | 3.74 µM | – | –
7 | COc1ccc2c(c1)c(/C=C/C(=O)c1ccncc1)c(C)n2C | > 10 µM | < 50% | –
8 | COc1ccc2c(/C=C/C(=O)c3ccncc3)c(C(F)(F)F)[nH]c2c1 | > 10 µM | < 50% | –
